Compounds with a hit are over-represented: about 4.3% of the library has one in this group of screens.
PREPL inhibitor: inhibits the human prolyl oligopeptidase-like enzyme; recombinant PREPL, fluorescence polarization activity-based probe; inhibition, % at 5.96 µM; 320,000 compounds, 0.68% hits; AID 2751; in the data active = inhibition above about 43%;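 note: 0% = enzyme with DMSO and 100% = wells lacking enzyme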
Rin1 Abl inh: human Rin1-Abl interaction inhibition; inhibition, % at 7.35 µM; P00519+Q13671; 360,000 compounds, 0.4% hits; AID 588664; TR-FRET Rin1/Abl binding, biochemical; in the data active = inhibition above about 5%, passing the limit was not always enough
UBC13 polyUb: human UBC13 polyubiquitination inhibition. P61088. UBC13 polyubiquitin chain formation, TR-FRET. inhibition, % at 20 µM. 330,000 compounds, 0.47% hits; in the data active = inhibition above about 45%, passing the limit was not always enough
Target sequence (P61088 whole entry, looked up): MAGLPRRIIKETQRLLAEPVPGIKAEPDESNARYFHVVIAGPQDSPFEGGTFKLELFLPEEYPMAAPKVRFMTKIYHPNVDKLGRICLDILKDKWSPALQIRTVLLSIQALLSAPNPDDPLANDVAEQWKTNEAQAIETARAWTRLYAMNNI
ALR H2O2 inh: blocks human ALR sulfhydryl oxidase activity. purified ALR, DTT oxidation, H2O2 HRP-luminol luminescence. inhibition, % (concentration not given with the values). 290,000 compounds, 3.8% hits. AID 485317;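 active = mean replicate inhibition above about 79%, with every replicate also reaching it, limit read from the data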
Target sequence (P55789 whole entry, looked up): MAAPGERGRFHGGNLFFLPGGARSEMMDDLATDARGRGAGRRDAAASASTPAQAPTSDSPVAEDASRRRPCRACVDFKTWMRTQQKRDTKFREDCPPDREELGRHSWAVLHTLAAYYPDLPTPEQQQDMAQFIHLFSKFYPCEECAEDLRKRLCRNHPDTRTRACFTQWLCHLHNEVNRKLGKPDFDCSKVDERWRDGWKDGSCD
UBC9 SUMO inh: inhibitors of human SUMOylation (UBC9). P63279. HTRF SUMOylation assay, SAE1/SAE2 + UBC9, in vitro. inhibition, % at 35 µM. 290,000 compounds, 0.36% hits. AID 2006; in the data active = inhibition above about 50%, passing the limit was not always enough
RBBP9 inhibitor: inhibitors of human serine hydrolase RBBP9 | O75884 | recombinant RBBP9, FP-Rh probe fluorescence polarization | inhibition, % at 7.94 µM | 220,000 compounds, 0.2% hits | AID 1515;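 active = inhibition above the campaign mean of all tested compounds plus 3 SD, cut at about 14% in these data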;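 note: plate controls were DMSO wells with RBBP9 for no effect and wells lacking RBBP9 protein for full effect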
Target sequence (O75884 whole entry, looked up): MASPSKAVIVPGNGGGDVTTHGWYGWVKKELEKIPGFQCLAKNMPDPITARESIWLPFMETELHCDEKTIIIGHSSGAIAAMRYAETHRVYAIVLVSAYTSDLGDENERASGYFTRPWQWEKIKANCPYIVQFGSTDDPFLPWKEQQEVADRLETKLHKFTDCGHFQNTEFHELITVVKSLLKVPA
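Material: RBBP9 protein. Amount: RBBP9 at 2.5 µM in dispensed solution, before mixing. Schedule: 30 min then 45 min, 25 °C. Medium: Tris buffer pH 8.0, NaCl, Pluronic. Measured by: fluorescence polarization. Measure: percent inhibition from mP, scaled between DMSO and no-protein wells. Replication: one well per compound.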
Active calls of the source: *; · = not tested or not shown.

SMILES	PREPL inhibitor	Rin1 Abl inh	UBC13 polyUb	ALR H2O2 inh	UBC9 SUMO inh	RBBP9 inhibitor
Cc1nc2ccc(S(=O)(=O)NC(C(=O)NCc3ccc4c(c3)OCO4)C(C)C)cc2s1 (stereo unspecified)	3	0	-5	-37	1	-15
Cc1ccc(C2c3[nH]c4ccccc4c3C[C@H]3C(=O)N(c4ccccc4C(=O)N4CCC[C@H]4C(=O)O)C(=O)N23)cc1 (stereo partly specified)	3	0	-18	98*	9	·
Cc1ccc2[nH]c(C(=O)N3CCOCC3)cc2c1	0	1	-7	-11	12	·
CC1=NN(C(N)=S)C(=O)C1N=Nc1ccccc1C(=O)O (stereo unspecified)	-5	-1	-8	0	6	·
CC(C)c1nc(SCC(=O)Nc2nc3c(s2)CCCC3)c2ccccc2n1	25	-12	19	98*	-4	-4
Cc1nc2ccc(Br)cc2c(=O)n1Cc1cccs1	6	-2	5	·	·	·
O=C(O)C12C[C@H]3C[C@@H](C1)CC(n1ncc(N4CCN(c5ccccc5)CC4)c(Cl)c1=O)(C3)C2	7	-3	-11	98*	7	-2
CCc1cc[n+](C2=C([O-])c3ccccc3C(=O)/C2=N\S(=O)(=O)c2cccs2)cc1	38	-4	-105	-16	59*	2
Nc1cccc(C(=O)Nc2ccc(N)cc2Cl)c1	-1	4	-3	99*	-5	-7
CCOc1cc(/C=C2\C(=O)N(c3cccc(C(=O)O)c3)N=C2C(F)(F)F)ccc1OCC(=O)Nc1ccccc1OC	4	·	-12	57	73*	·
CCOc1ccc(CNS(=O)(=O)c2cccs2)cc1OCC	-2	-1	-2	1	1	·
O=C1CC(=O)N(Cc2ccco2)C(=O)N1	-3	4	13	·	27	1
CCC1(c2ccccc2)NC(=O)N(CC(=O)NNC(=O)COc2ccc(Cl)cc2C)C1=O (stereo unspecified)	-27	1	1	-2	·	·
O=C(O)/C=C\C(=O)Nc1ccc(Oc2ccccc2)cc1	-4	-1	0	33	8	0
CC(CNC(=O)CN1C(=O)CCSc2ccccc21)c1ccccc1 (stereo unspecified)	11	-3	1	29	7	·
N#CCC(=O)Nc1ccc(C(=O)OCC(=O)Nc2ccc3ccccc3c2)cc1	-26	0	-25	92*	·	·
CCCC(=O)Nc1nnc(S(=O)(=O)N(CC)c2ccccc2)s1	2	1	2	·	14	·
Cc1nnc(SCC(=O)Nc2cccc(C(F)(F)F)c2)[nH]c1=O	-5	0	-5	98*	13	-1
Clc1ccccc1C1=CC(c2ccco2)n2ncnc2N1 (stereo unspecified)	-23	-3	5	12	28	-14
S=c1[nH]nc(-c2cccnc2)n1/N=C/c1ccc(Br)s1	6	-2	5	3	-2	7
O=C(COc1ccc(Cl)cc1)N(Cc1ccc(F)cc1)C1CCS(=O)(=O)C1 (stereo unspecified)	25	4	1	-17	-5	·
Cc1ccccc1-c1cc2nc(NCCc3ccncc3)n(C)c(=O)c2s1	·	-53	·	·	·	·
Cc1ccc(Nc2nc(CSc3n[nH]c(N)n3)cs2)cc1	4	0	5	98*	8	-2
CC1CCCN(c2ccc(N)cc2C(N)=O)C1 (stereo unspecified)	2	2	9	98*	-6	5
Cc1ccc(CC(=O)N(C)CC(=O)Nc2ccc(N3CCOCC3)cc2)cc1C	13	2	-8	99*	·	·
SMILES	PREPL inhibitor	Rin1 Abl inh	UBC13 polyUb	ALR H2O2 inh	UBC9 SUMO inh	RBBP9 inhibitor
CN(C)c1ccc(/C=C/c2nc3ccccc3c(=O)n2-c2ccc(C(=O)O)cc2)cc1	5	-4	-27	99*	33	·
C[C@@H]1CN([C@H](C)CO)C(=O)CCCn2cc(nn2)CO[C@H]1CN(C)C(=O)Nc1ccccc1C(F)(F)F	·	1	·	·	·	·
COC(=O)[C@H](C)N(Cc1ccc(Cl)c(Cl)c1)S(=O)(=O)CCN1CCCC1	·	-1	·	·	·	·
O=C(CSc1ccccn1)N1CCCC(Nc2ccccc2)C1 (stereo unspecified)	·	1	3	·	10	·
Cc1ccsc1C(=O)Nc1ccccc1N1CCCC1	22	-2	0	99*	·	·
CCCc1cc(C(=O)N2CCCC(N3CCN(c4ccc(F)cc4)CC3)C2)no1 (stereo unspecified)	7	-1	2	98*	·	·
COc1ccc2nc(NNC(=O)C3COc4ccccc4O3)sc2c1 (stereo unspecified)	15	-1	-1	99*	3	9
COc1ccc(NC2=NCCCCC2)cc1	7	-1	1	-4	10	·
COc1ccc(NC(=S)N2CCN(c3ccccc3)CC2)c(OC)c1	10	2	-3	48	4	·
Fc1ccc(-c2nc3ccccc3[nH]2)cc1	1	4	6	·	10	-6
CCOc1ccc2nc(NC(=O)CSC3=NCCS3)sc2c1	1	2	20	99*	-13	-14
C[C@@H]1CN([C@H](C)CO)C(=O)CCCn2cc(nn2)CO[C@H]1CN(C)C(=O)c1ccncc1	·	6	·	·	·	·
COc1cc(/C=N/Nc2nncn2/N=C/c2ccc(O)c(OC)c2)ccc1O	0	4	-6	99*	-9	2
CCn1c(C)nc2cc(OC)ccc21	-7	-1	2	-11	28	-6
COc1cc(OC)nc(NC(=O)CN2CCN(c3ccc(F)cc3)CC2)n1	26	-1	-5	98*	12	5
Cc1ccc(C(CC(=O)N2CCNCC2)c2ccccc2)c(O)c1C (stereo unspecified)	-9	0	7	0	-22	·
COc1cc(NC(=O)CSCc2ccc(Cl)cc2)c(C(=O)O)cc1OC	-3	0	-7	·	3	·
COc1ccc(NS(=O)(=O)c2ccc(N3CCCC3)c(N)c2)cc1	-10	4	-9	92*	16	·
O=C(NCc1ccc(C(=O)O)cc1)OCc1ccccc1	14	2	-5	-3	-1	-1
COc1ccccc1N/N=C(\C#N)C(=N)N1CCOCC1	11	0	-7	82*	-5	-8
COc1ccccc1NCCC(=O)OCC(=O)NC1CC1	-3	6	-1	99*	-18	0
NC(=O)c1ncn([C@@H]2O[C@H](CNCc3cc(Cl)ccc3OCc3ccc(Cl)cc3)[C@@H](O)[C@H]2O)n1	·	-1	·	·	·	·
CCc1cc2c(=O)c(Oc3ccccc3F)c(C)oc2c(CN(C)C)c1O	2	-3	14	-2	64*	-9
Cc1ccc(-c2cc(-c3ccco3)c3c(N)c(C(=O)NN)oc3n2)cc1	-2	0	-41	-7	55*	14
